Reference: ChEMBL document CHEMBL4834477, “Synthesis and biological evaluation of novel purinyl quinazolinone derivatives as PI3Kδ-specific inhibitors for the treatment of hematologic malignancies” (Bioorg Med Chem, 2021)
Activity calls are given as the source filed them. The calls are words filed in the database; no cut-off is given here.

How the values were obtained:
[1] = system: MOLT-4; assay: Antiproliferative activity against human MOLT-4 cells assessed as cell viability at 20 uM by CellTiter-Glo luminescent cell viability assay (reference value: 100%); type: functional; settings: read-out: Activity
[2] = species on record: Homo sapiens; assay: Selectivity ratio of IC50 for recombinant human full length His-tagged p110gamma expressed in baculovirus expression system to IC50 for recombinant human full length His-tagged p110delta/p85alpha expressed in baculovirus expression system
[3] = target: T1, Phosphatidylinositol 4,5-bisphosphate 3-kinase catalytic subunit delta isoform (Homo sapiens) (UniProt O00329); assay: Inhibition of PI3Kdelta in human SU-DHL-5 cells assessed as inhibition of AKT phosphorylation at Ser473 residue at 1 to 5 uM measured after 3 hrs by western blot assay; type: cell-based; settings: dose 1-5 µM
T1 sequence (whole entry): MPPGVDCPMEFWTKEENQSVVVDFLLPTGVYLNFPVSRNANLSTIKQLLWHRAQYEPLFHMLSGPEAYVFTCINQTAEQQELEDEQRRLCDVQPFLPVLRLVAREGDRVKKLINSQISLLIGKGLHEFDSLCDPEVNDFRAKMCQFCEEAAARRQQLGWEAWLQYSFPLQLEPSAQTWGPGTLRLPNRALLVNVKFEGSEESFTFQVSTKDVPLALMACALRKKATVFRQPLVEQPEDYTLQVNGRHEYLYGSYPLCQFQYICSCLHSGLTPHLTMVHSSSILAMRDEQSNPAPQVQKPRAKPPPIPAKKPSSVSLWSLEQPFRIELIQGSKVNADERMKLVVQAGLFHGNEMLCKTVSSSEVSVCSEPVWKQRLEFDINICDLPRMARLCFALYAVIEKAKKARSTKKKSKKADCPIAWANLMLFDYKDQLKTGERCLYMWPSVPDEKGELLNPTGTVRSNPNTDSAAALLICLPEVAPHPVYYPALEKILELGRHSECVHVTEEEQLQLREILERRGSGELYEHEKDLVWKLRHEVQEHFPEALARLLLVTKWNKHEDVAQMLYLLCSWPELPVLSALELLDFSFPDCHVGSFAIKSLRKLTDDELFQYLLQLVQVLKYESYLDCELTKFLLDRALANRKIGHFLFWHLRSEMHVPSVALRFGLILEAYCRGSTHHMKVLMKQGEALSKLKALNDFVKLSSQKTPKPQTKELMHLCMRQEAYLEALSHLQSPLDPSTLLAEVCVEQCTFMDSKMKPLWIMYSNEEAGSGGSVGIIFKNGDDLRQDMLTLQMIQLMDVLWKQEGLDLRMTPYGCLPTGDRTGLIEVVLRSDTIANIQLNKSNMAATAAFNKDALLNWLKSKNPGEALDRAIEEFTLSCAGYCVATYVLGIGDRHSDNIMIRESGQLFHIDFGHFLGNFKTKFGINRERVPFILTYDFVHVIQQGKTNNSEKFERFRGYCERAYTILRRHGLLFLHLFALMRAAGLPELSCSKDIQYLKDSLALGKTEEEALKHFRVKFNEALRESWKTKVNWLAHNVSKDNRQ
Procedure, shortened: (§1)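 Treatment lasted 3 h: SUDHL-5 at 1 μM, MOLT-4 at 5 μM. Cells washed twice in cold PBS and lysed. Proteins resolved on 10–12% SDS-PAGE and blotted to PVDF. Probed for p-AKT S473, p-AKT T308, p-S6 and p-4E-BP1, with β-actin as loading control.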

[4] = target: T1, Phosphatidylinositol 4,5-bisphosphate 3-kinase catalytic subunit delta isoform (Homo sapiens); assay: Inhibition of PI3Kdelta in human MOLT-4 cells assessed as inhibition of AKT phosphorylation at Ser473 residue at 1 to 5 uM measured after 3 hrs by western blot assay; type: cell-based; settings: dose 1-5 µM; procedure, shortened: as §1
[5] = target: T1, Phosphatidylinositol 4,5-bisphosphate 3-kinase catalytic subunit delta isoform (Homo sapiens); assay: Inhibition of PI3Kdelta in human SU-DHL-5 cells assessed as inhibition of 4EBP1 phosphorylation at 1 to 5 uM measured after 3 hrs by western blot assay; type: cell-based; settings: dose 1-5 µM; procedure, shortened: as §1
[6] = system: SU-DHL10; assay: Induction of apoptosis in human SU-DHL-10 cells assessed as viable cells at 20 uM measured after 24 hrs by AnnexinV-FITC/PI staining based flowcytometry method (reference value: 90%); type: functional; settings: read-out: Activity
Procedure, shortened: (§2)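 Cells exposed to 20 μM compound for 24 h, washed with cold PBS, and stained with Annexin V-FITC and propidium iodide for 15 min at room temperature. Viable, early apoptotic, late apoptotic and necrotic populations quantified by flow cytometry.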

[7] = system: SU-DHL10; assay: Induction of apoptosis in human SU-DHL-10 cells assessed as early apoptotic cells at 20 uM measured after 24 hrs by AnnexinV-FITC/PI staining based flowcytometry method (reference value: 6.32%); type: functional; procedure, shortened: as §2
[8] = system: SU-DHL10; assay: Induction of apoptosis in human SU-DHL-10 cells assessed as late apoptotic cells at 20 uM measured after 24 hrs by AnnexinV-FITC/PI staining based flowcytometry method (reference value: 3.48%); type: functional; procedure, shortened: as §2
[9] = system: MOLT-4; assay: Induction of apoptosis in human MOLT-4 cells assessed as late apoptotic cells at 20 uM measured after 24 hrs by AnnexinV-FITC/PI staining based flowcytometry method (reference value: 2.17%); type: functional; procedure, shortened: as §2
[10] = target: T1, Phosphatidylinositol 4,5-bisphosphate 3-kinase catalytic subunit delta isoform (Homo sapiens); assay: Inhibition of PI3Kdelta in human SU-DHL-5 cells assessed as inhibition of AKT phosphorylation at Thr308 residue at 1 to 5 uM measured after 3 hrs by western blot assay; type: cell-based; settings: dose 1-5 µM; procedure, shortened: as §1
[11] = target: PI3-kinase p110-alpha/p85-alpha (Homo sapiens, UniProt P42336); assay: Inhibition of recombinant human full length N-terminal His-tagged p110alpha/p85alpha expressed in baculovirus expression system measured after 60 mins in presence of ATP by ATP-competitive binding assay
Procedure, shortened: (§3)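 SelectScreen ATP-competitive assay using 10-point titration with 1 μM top final compound concentration. Kinase, substrate and ATP mixed in 30 mM HEPES buffer and reacted 60 min. IC50 taken as the mean of three independent experiments.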

[12] = target: Phosphatidylinositol 4,5-bisphosphate 3-kinase catalytic subunit beta isoform (Homo sapiens, UniProt P42338); assay: Inhibition of recombinant human full length His-tagged p110beta expressed in baculovirus expression system measured after 60 mins in presence of ATP by ATP-competitive binding assay; procedure, shortened: as §3
[13] = target: Phosphatidylinositol 4,5-bisphosphate 3-kinase catalytic subunit gamma isoform (Homo sapiens, UniProt P48736); assay: Inhibition of recombinant human full length His-tagged p110gamma expressed in baculovirus expression system measured after 60 mins in presence of ATP by ATP-competitive binding assay; procedure, shortened: as §3
[14] = AUC (last) in Sprague-Dawley rat at 1 mg/kg, po measured for 24 hrs by LC-MS/MS analysis; type: ADME, organism-based; design: route oral, dose 1 mg/kg, time 24 hrs; settings: in vivo
Procedure, shortened: (§4)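 Sprague-Dawley rats dosed orally at 1 or 3 mg/kg, three animals per group. Blood sampled at 0.25, 0.5, 1, 2, 4, 8 and 24 h post-dose. Plasma separated by centrifugation, extracted and quantified by LC-MS/MS. PK parameters (Cmax, AUClast, Tmax, t1/2) derived by non-compartmental software.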

[15] = Cmax in Sprague-Dawley rat at 1 mg/kg, po measured for 24 hrs by LC-MS/MS analysis; type: ADME, organism-based; design: route oral, dose 1 mg/kg, time 24 hrs; settings: in vivo; procedure, shortened: as §4
[16] = Half life in Sprague-Dawley rat at 1 mg/kg, po measured for 24 hrs by LC-MS/MS analysis; type: ADME, organism-based; settings: in vivo; procedure, shortened: as §4

Sequence of Phosphatidylinositol 4,5-bisphosphate 3-kinase catalytic subunit gamma isoform (P48736 whole entry, canonical isoform): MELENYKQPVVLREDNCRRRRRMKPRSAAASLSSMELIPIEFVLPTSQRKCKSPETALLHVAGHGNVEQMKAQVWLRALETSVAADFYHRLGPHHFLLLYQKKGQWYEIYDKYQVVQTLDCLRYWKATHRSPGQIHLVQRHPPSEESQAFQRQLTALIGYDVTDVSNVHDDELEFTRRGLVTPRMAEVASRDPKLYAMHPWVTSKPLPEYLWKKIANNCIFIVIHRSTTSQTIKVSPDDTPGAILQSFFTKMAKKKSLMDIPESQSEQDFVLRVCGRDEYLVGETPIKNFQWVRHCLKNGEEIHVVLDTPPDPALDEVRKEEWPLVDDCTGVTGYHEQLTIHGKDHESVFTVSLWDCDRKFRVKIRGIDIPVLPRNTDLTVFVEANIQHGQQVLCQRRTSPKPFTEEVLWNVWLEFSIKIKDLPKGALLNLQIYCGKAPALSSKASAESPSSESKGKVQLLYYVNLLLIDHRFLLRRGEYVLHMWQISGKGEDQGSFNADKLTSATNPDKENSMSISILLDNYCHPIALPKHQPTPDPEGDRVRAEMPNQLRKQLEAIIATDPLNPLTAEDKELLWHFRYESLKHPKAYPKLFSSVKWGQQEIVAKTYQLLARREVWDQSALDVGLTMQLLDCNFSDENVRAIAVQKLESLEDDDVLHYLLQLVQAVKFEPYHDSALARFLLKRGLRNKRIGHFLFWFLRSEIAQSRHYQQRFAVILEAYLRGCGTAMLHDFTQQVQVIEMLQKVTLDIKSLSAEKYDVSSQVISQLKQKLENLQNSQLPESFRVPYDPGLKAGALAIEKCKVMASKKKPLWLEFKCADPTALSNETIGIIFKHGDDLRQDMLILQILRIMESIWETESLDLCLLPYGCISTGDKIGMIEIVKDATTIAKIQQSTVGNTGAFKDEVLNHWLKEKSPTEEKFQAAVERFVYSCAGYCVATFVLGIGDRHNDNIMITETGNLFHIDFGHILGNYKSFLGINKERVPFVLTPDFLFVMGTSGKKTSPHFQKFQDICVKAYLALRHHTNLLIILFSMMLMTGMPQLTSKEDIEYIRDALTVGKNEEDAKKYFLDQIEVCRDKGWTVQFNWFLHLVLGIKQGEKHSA
Sequence of Phosphatidylinositol 4,5-bisphosphate 3-kinase catalytic subunit beta isoform (P42338 whole entry, canonical isoform): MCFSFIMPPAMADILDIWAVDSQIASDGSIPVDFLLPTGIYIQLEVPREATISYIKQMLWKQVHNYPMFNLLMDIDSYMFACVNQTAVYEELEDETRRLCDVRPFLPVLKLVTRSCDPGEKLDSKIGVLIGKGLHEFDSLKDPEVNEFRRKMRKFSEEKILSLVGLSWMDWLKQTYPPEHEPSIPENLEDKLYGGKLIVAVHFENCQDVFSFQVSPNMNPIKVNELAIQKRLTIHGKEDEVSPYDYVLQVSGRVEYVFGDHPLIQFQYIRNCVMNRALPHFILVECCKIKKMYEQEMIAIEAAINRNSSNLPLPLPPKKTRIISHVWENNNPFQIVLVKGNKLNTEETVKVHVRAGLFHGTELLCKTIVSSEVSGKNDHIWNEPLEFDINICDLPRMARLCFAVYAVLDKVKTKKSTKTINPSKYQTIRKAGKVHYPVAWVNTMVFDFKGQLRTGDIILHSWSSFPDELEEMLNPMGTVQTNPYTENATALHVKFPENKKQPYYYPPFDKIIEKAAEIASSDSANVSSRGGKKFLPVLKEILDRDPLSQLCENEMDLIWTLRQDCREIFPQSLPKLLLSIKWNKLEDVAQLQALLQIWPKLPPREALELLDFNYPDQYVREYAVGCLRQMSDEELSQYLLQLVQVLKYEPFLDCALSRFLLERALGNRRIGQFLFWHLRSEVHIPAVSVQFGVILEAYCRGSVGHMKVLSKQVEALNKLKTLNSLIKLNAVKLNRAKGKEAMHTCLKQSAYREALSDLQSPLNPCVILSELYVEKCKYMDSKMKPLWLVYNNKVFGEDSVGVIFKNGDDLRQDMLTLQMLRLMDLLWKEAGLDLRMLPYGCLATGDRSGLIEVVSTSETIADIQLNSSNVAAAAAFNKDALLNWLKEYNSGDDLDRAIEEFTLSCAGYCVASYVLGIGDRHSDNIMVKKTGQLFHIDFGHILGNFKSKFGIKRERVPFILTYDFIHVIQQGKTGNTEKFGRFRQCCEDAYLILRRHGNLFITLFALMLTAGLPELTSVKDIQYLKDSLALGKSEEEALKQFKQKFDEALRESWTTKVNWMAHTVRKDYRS
Sequence of PI3-kinase p110-alpha/p85-alpha (P27986 whole entry): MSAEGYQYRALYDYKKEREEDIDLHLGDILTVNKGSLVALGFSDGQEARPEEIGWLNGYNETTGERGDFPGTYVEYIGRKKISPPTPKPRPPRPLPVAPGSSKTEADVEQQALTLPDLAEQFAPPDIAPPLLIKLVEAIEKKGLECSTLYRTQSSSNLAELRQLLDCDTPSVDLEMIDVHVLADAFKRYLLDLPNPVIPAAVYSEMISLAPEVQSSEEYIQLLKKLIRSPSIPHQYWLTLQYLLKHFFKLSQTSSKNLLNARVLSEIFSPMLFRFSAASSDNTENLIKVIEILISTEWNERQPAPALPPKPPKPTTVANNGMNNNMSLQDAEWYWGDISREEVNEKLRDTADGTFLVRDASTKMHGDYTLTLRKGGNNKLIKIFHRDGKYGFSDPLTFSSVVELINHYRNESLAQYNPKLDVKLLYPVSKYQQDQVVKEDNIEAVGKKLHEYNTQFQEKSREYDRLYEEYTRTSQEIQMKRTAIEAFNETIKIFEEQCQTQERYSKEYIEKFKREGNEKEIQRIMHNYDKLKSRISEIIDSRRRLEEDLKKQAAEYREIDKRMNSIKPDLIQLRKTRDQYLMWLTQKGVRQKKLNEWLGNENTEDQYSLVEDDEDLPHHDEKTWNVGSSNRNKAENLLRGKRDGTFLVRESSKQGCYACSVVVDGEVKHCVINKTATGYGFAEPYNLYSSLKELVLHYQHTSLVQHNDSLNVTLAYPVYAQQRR
Sequence of PI3-kinase p110-alpha/p85-alpha (P42336 whole entry): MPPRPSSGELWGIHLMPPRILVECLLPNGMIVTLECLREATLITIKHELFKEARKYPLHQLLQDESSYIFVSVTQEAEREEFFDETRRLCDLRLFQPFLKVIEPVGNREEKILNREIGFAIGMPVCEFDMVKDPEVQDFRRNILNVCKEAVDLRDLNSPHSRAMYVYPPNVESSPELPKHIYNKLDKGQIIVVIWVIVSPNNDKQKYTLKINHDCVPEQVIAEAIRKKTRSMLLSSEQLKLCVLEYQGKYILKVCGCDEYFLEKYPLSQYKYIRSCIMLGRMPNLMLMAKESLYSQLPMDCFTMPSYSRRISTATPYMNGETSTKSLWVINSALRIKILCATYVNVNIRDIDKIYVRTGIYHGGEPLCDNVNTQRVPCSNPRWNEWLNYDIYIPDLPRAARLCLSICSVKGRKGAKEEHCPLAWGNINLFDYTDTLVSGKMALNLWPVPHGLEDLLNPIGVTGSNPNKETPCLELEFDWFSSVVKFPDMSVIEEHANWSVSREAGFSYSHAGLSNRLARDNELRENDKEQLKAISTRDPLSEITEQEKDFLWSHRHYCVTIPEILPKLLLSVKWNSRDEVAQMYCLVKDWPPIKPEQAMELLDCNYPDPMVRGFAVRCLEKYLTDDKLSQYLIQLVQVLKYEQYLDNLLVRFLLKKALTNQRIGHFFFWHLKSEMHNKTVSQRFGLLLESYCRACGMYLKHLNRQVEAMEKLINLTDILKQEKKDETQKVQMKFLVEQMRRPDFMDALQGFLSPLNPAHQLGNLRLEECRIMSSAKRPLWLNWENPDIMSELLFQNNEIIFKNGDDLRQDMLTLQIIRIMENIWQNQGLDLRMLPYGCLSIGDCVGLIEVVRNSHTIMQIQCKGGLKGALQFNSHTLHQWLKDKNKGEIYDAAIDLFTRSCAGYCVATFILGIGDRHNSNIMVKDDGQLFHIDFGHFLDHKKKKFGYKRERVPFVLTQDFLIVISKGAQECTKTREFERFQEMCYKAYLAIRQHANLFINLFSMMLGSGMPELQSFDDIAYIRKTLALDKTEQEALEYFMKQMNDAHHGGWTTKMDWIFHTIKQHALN

| Ratio IC50 [2] | inhibition [3] | inhibition [4] | inhibition [5] | inhibition [10] | IC50 [11] | IC50 [12] | IC50 [13] | AUC(0-t) at 24 h [14] | Cmax [15] | half-life [16] | Structure (SMILES) | viability at 20 µM [1] | viability at 20 µM [6] | Activity [7] | Activity [8] | Activity [9] |
| --- | --- | --- | --- | --- | --- | --- | --- | --- | --- | --- | --- | --- | --- | --- | --- | --- |
| 95.5 | Active | Active | Active | Active |  |  |  |  |  |  | Cc1cccc2nc([C@@H](Nc3ncnc4nc[nH]c34)C3CC3)n(-c3ccccc3)c(=O)c12 | 14.6% | 15% | 34.9% | 45.9% | 42.3% |
|  | Active | Active | Active | Active | 222 nM | 199 nM | 19.1 nM | 81 ng·h/mL | 18.3 ng/mL | 10.2 h | O=c1c2c(F)cccc2nc([C@@H](Nc2ncnc3nc[nH]c23)C2CC2)n1-c1ccccc1 | 63.1% | 19.7% | 54.3% | 24.2% | 30.3% |
